Columns and labels:
[1] = Area under concentration time curve in plasma was determined upon peroral dose at 1.0 mg/kg in male Beagle dogs (n=2); assay type: ADME, organism-based, Canis lupus familiaris; parameters: dose 1 mg/kg, route oral; settings: dog, po
How it was run: (§1)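 Oral screen: amorphous TFA salt given at 1 mg/kg as 1% methocel suspension to male beagles (n=2). Plasma sampled over 8 h plus a 24 h sample. Compound isolated by solid-phase extraction and quantified by LC-MS/MS against a standard curve. AUC and T1/2 taken from the concentration–time curve. AUC standard error about ±20%.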

Rattus norvegicus [2] = species: Rattus norvegicus; test: Inhibition of FeCl3-induced vessel occlusion in rat arterial thrombosis model; 0 out of 5 occlusins; assay type: functional
Prothrombin = Prothrombin (Homo sapiens, UniProt P00734); test: Inhibition of coagulation factor II (thrombin) of human
Rattus norvegicus [3] = species: Rattus norvegicus; test: Percent of free compound observed in rat plasma (unbound to plasma protein); assay type: functional
[4] = Plasma half-life of compound upon peroral dose at 1.0 mg/kg in male Beagle dogs (n=2); assay type: ADME, organism-based, Canis lupus familiaris; parameters: dose 1 mg/kg, route oral; settings: dog, po; for T1/2: in vivo; for half-life: male, Beagle, plasma; how it was run: as §1
Cell line = test: Percent of free compound observed in human plasma (unbound to plasma protein); assay type: functional
Rattus norvegicus [5] = species: Rattus norvegicus; test: Inhibition of FeCl3-induced vessel occlusion in rat arterial thrombosis model; 3 out of 5 occlusions; assay type: functional
[6] = Inhibition of human plasma coagulation triggered by intrinsic pathway by doubling the activated partial thromboplastin time (2x APTT); assay type: functional, cell-free; settings: Cell line
How it was run: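 Human plasma was diluted 3-fold. The value is the test-compound concentration that doubles the activated partial thromboplastin time. Standard error is ±20%.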

[7] = Plasma half-life of compound upon i.v. (2 mg/kg) and p.o. (10 mg/kg) dose in male rats (n=3); assay type: ADME, organism-based; settings: rat
Rattus norvegicus [8] = species: Rattus norvegicus; test: Inhibition of FeCl3-induced vessel occlusion in rat arterial thrombosis model; 0 out of 6 occlusions; assay type: functional
[9] = Plasma half-life of compound upon i.v. and p.o. dose at 1 mg/kg in male Beagle dogs (n=2); assay type: ADME, organism-based, Canis lupus familiaris; parameters: dose 1 mg/kg, route oral; settings: dog, po
[10] = Total clearance in plasma upon i.v. (2 mg/kg) and p.o. (10 mg/kg) dose in male rats (n=3); assay type: ADME, organism-based; settings: rat, iv
[11] = Bioavailability in rat (male) (dose 2 mg/kg i.v. and 10 mg/kg p.o.); assay type: ADME, organism-based; settings: in vivo, po
[12] = Total clearance in dog upon i.v. and p.o. dose at 1 mg/kg in male Beagle dogs (n=2); assay type: ADME, organism-based, Canis lupus familiaris; parameters: dose 1 mg/kg, route oral; settings: in vivo, po
[13] = Bioavailability in dog (male Beagle) (dose 1 mg/kg i.v. and p.o.); assay type: ADME, organism-based, Canis lupus familiaris; settings: in vivo, po
[14] = Plasma half-life of compound upon i.v. (1 mg/kg) and p.o. (2 mg/kg) dose in male rhesus macaques (n=2); assay type: ADME, organism-based; settings: cercopithecidae
[15] = Volume of distribution upon i.v. and p.o. dose at 1 mg/kg in male Beagle dogs (n=2); assay type: ADME, organism-based, Canis lupus familiaris; parameters: dose 1 mg/kg, route oral; settings: dog, in vivo, po
[16] = Bioavailability in Rhesus macaques (male) (dose 1 mg/kg i.v. and 2 mg/kg p.o.); assay type: ADME, organism-based, Macaca mulatta; settings: rhesus monkey, in vivo, po
[17] = Total clearance in plasma upon i.v. (1 mg/kg) and p.o. (2 mg/kg) dose in male rhesus macaques (n=2); assay type: ADME, organism-based; settings: cercopithecidae, iv
[18] = Volume of distribution upon i.v. (2 mg/kg) and p.o. (10 mg/kg) dose in male rats (n=3); assay type: ADME, organism-based; settings: rat, in vivo, iv
[19] = Volume of distribution upon i.v. (1 mg/kg) and p.o. (2 mg/kg) dose in male rhesus macaques (n=2); assay type: ADME, organism-based; settings: cercopithecidae, in vivo, iv
[20] = male, Beagle, plasma, read-out: AUC

`NCc1ccc(Cl)cc1CNC(=O)[C@@H]1CCCN1C(=O)C1(O)c2ccccc2-c2ccncc21` (stereo in doubt; form 1) [listing 1 of 2 here] gave an AUC [1, 20] of 12 µM·h, an Activity (Rattus norvegicus [2]) of 0 and a Ki (Prothrombin) of 3.2 nM. For the same compound, the Activity (Rattus norvegicus [3]) was 34%, the T1/2 [4] was 2.5 h and the Activity (Cell line) was 13%.
For `NCc1ccc(Cl)cc1CNC(=O)[C@@H]1CCCN1C(=O)C1(O)c2ccccc2-c2cnccc21` (stereo in doubt; form 1) [listing 1 of 2 here], the AUC ([1]; in vivo) was 2.4 µM·h, the Ki (Prothrombin) was 2 nM and the Activity (Rattus norvegicus [5]) was 3. It also gave an Activity (Rattus norvegicus [3]) of 18%, a T1/2 [4] of 2 h and an Activity (Cell line) of 22%.
`NCc1ccc(Cl)cc1CNC(=O)[C@@H]1CCCN1C(=O)C1(O)c2ccccc2-c2cc[n+]([O-])cc21` (stereo in doubt; form 1) gave a Ki (Prothrombin) of 37 nM.
`NCc1ccc(Cl)cc1CNC(=O)[C@@H]1CCCN1C(=O)C1(O)c2ccccc2-c2c1ccc[n+]2[O-]` (stereo in doubt; form 1) gave a Concentration [6] of 0.43 µM.
Compound `NCc1ccc(Cl)cc1CNC(=O)[C@@H]1CCCN1C(=O)C1(O)c2ccccc2-c2c[n+]([O-])ccc21` (stereo in doubt; form 1) has a Concentration [6] of 0.71 µM.
Work on `NCc1ccc(Cl)cc1CNC(=O)[C@@H]1CCCN1C(=O)C1(O)c2ccccc2-c2ccc[n+]([O-])c21` (stereo in doubt; form 1) yielded a Concentration [6] of 0.085 µM.
Compound `NCc1ccc(Cl)cc1CNC(=O)[C@@H]1CCCN1C(=O)C1(O)c2ccccc2-c2ccncc21` (stereo in doubt; form 1) [listing 2 of 2 here] has a Concentration [6] of 0.94 µM.
With `NCc1ccc(Cl)cc1CNC(=O)[C@@H]1CCCN1C(=O)C1(O)c2ccccc2-c2cnccc21` (stereo in doubt; form 1) [listing 2 of 2 here] the Concentration [6] was 0.29 µM.
Compound `NCc1ccc(Cl)cc1CNC(=O)[C@@H]1CCCN1C(=O)C1(O)c2ccccc2-c2c1ccc[n+]2[O-]` (stereo in doubt; form 2) [listing 1 of 2 here] has an AUC [1, 20] of 2.9 µM·h, a Ki (Prothrombin) of 2.1 nM and a half-life [7] of 7 h. It also gave an Activity (Rattus norvegicus [8]) of 0, a half-life [9] of 5.7 h and an Activity (Rattus norvegicus [3]) of 42%. For the same compound, the clearance [10] was 9.4 mL/min/kg, the bioavailability [11] was 1% and the CL [12] was 1 mL/min/kg. The bioavailability [13] was 9%, the half-life [14] was 6.3 h and the Vd [15] was 0.52 L/kg. The bioavailability [16] was 5%, the clearance [17] was 6.4 mL/min/kg and the half-life [4] was 5.7 h. For the same compound, the Activity (Cell line) was 56%, the Vd [18] was 2.9 L/kg and the Vd [19] was 2 L/kg.
For `NCc1ccc(Cl)cc1CNC(=O)[C@@H]1CCCN1C(=O)C1(O)c2ccccc2-c2ccc[n+]([O-])c21` (stereo in doubt; form 2), the Ki (Prothrombin) was 140 nM.
With `NCc1ccc(Cl)cc1CNC(=O)[C@@H]1CCCN1C(=O)C1(O)c2ccccc2-c2ccncc21` (stereo in doubt; form 2) [listing 1 of 2 here] the AUC ([1]; in vivo) was 24 µM·h, the Ki (Prothrombin) was 0.3 nM and the Activity (Rattus norvegicus [8]) was 0. The Activity (Rattus norvegicus [3]) was 30%, the T1/2 [4] was 10 h and the Activity (Cell line) was 27%.
With `NCc1ccc(Cl)cc1CNC(=O)[C@@H]1CCCN1C(=O)C1(O)c2ccccc2-c2cc[n+]([O-])cc21` (stereo in doubt; form 2) [listing 1 of 2 here] the AUC [1, 20] was 0.28 µM·h, the Ki (Prothrombin) was 0.98 nM and the Activity (Rattus norvegicus [8]) was 0. The Activity (Rattus norvegicus [3]) was 70%, the half-life [4] was 1.8 h and the Activity (Cell line) was 59%.
`NCc1ccc(Cl)cc1CNC(=O)[C@@H]1CCCN1C(=O)C1(O)c2ccccc2-c2c1ccc[n+]2[O-]` (stereo in doubt; form 2) [listing 2 of 2 here] showed a Concentration [6] of 0.27 µM.
Work on `NCc1ccc(Cl)cc1CNC(=O)[C@@H]1CCCN1C(=O)C1(O)c2ccccc2-c2c[n+]([O-])ccc21` (stereo in doubt; form 2) yielded a Concentration [6] of 0.19 µM.
`NCc1ccc(Cl)cc1CNC(=O)[C@@H]1CCCN1C(=O)C1(O)c2ccccc2-c2cc[n+]([O-])cc21` (stereo in doubt; form 2) [listing 2 of 2 here] showed a Concentration [6] of 0.13 µM.
Work on `NCc1ccc(Cl)cc1CNC(=O)[C@@H]1CCCN1C(=O)C1(O)c2ccccc2-c2ccncc21` (stereo in doubt; form 2) [listing 2 of 2 here] yielded a Concentration [6] of 0.12 µM.
In the case of `NCc1ccc(Cl)cc1CNC(=O)[C@@H]1CCCN1C(=O)C1(O)c2ccccc2-c2cnccc21` (stereo in doubt; form 2), the Concentration [6] is reported as 0.18 µM.

Reference: ChEMBL document CHEMBL1145209, “9-hydroxyazafluorenes and their use in thrombin inhibitors” (J Med Chem, 2005)
